Many of the other results were omitted from the sample, so hits are more common in it than they were.
Lmaj promast: Leishmania major promastigote growth inhibition. Leishmania major promastigotes, resazurin fluorescence viability. inhibition, % at 10 µM. hit rate 9% among 200,000. AID 1063;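 further: promastigotes grown with compound for 44 hours at 28 °C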
ABCB1 inh: inhibitors of human ABCB1 transporter, ABCG2 counter-screen; P08183; CCRF-Adr cells, JC-1 efflux, flow cytometry; inhibition, % at 6.6 µM; hit rate 0.067% among 190,000; in the data active means inhibition above about 40%;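 further: higher value means more JC-1 retained so stronger ABCB1 efflux block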
GSH bead fluor: GSH bead compound fluorescence profile; fluorescence (KMESF) at 10 µM; GSH beads flow cytometry, compound fluorescence 488/530 nm; active compounds read high; hit rate 0.25% among 190,000; in the data active means fluorescence above about 89;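 further: glutathione beads carrying GST-tagged Bcl family fusion proteins plus one bare bead set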
Avidin bead fluor: avidin bead compound fluorescence profile; fluorescence (KMESF) at 10 µM; hit rate 0.38% among 220,000; Avidin beads, compound fluorescence 488/530 nm, flow cytometry; active compounds read high; AID 1775; in the data active means fluorescence above about 47
PKD1 inh: inhibitors of human PKD1 kinase. Q15139. PKD1 kinase fluorescence polarization assay. inhibition, % (test concentration not listed). hit rate 0.056% among 200,000
ABCG2 inh: human ABCG2 inhibition, ABCB1 as counter-screen; IgMXP3 cells, JC-1 efflux, flow cytometry; inhibition, % at 6.6 µM; Q9UNQ0; AID 1325; hit rate 0.1% among 190,000;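 active means inhibition above 80%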
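Test system: ABCG2 IgMXP3 and barcoded ABCB1 CCRF-Adr cell mix; Schedule: cells with compound and JC-1, 10 min at 25 °C, rotating, no wash; Technique: flow cytometry of retained JC-1 fluorescence; Measure: % inhibition of efflux relative to nicardipine and DMSO; Controls: nicardipine high and DMSO low controls.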
Lmaj promast 1uM: L. major promastigote growth inhibition, 1 uM repeat. shares compounds with Lmaj promast. resazurin fluorescence, 48 h. inhibition, % at 1 µM. hit rate 13% among 1,100;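 active means inhibition above about 50% in both repeat tests, limit read from the data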
Numbers stand for hits; – = inactive; · = no result given. Unless noted, no stated cut-off is given here; in the data, active means inhibition above about 50%; inactive means the rest.

SMILES	Lmaj promast	ABCB1 inh	GSH bead fluor	Avidin bead fluor	PKD1 inh	ABCG2 inh	Lmaj promast 1uM
CCn1nc(-c2ccccc2)nc2c(=O)n(C)c(=O)nc1-2	–	–	–	–	–	–	·
CCNC(=O)NC(=O)C(C)OC(=O)c1c(C)nn(Cc2ccccc2)c1Cl (configuration not stated)	–	–	–	–	–	–	·
Cc1nc2c(=O)n(C)c(=O)nc-2n(C)n1	101	–	–	–	–	–	101
CCN1CCN(c2nc3c(c(=O)[nH]2)CCCC3)CC1	–	–	–	–	–	–	·
Cc1cc(C)nc(N2Cc3ccccc3C2=N)n1	50	–	–	–	–	–	–
COC(=O)C1CN(C#N)N(c2ccc(Cl)cc2)C12c1ccccc1-c1ccccc12 (configuration not stated)	100	–	–	–	–	–	101
CCCOP(=O)(OCCC)C(NC(=O)c1ccccc1)=C(Cl)Cl	–	–	–	–	–	–	·

From PubChem
